Calls of active or inactive are those of the source. The calls are words filed in the database; no cut-off is given here.

Experiment [1] addresses T1, Peroxisome proliferator-activated receptor gamma (Homo sapiens) (UniProt P37231).
T1 sequence (whole entry): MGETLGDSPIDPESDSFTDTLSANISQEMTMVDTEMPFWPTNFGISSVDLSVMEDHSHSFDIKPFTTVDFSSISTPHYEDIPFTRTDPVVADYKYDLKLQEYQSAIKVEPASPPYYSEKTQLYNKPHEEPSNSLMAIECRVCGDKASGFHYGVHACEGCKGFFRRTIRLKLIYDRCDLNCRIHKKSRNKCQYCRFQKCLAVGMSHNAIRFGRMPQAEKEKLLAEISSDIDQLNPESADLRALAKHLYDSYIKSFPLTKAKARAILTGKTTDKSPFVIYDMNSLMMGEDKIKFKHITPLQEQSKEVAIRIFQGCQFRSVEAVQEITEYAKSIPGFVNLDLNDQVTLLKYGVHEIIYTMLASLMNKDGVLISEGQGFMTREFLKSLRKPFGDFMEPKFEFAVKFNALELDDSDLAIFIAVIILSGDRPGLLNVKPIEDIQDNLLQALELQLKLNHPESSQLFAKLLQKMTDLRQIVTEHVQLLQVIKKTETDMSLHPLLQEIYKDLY
Put plainly: Activation of human PPARgamma ligand binding domain expressed in MEF cells co-transfected with fused Gal4-DBD at 10 uM after 18 hrs by luciferase reporter gene assay relative to rosiglitazone. The experiment is classed as cell-based. A digest of the protocol:
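MEFs (DMEM, 10% calf serum) transfected with Gal4-hPPARγ-LBD, 4xUAS-TK-Luc and CMV-β-gal by Metafectene. Compound at 10 µM was added 6 h later and luciferase/β-gal read after 18 h. Activity is expressed as percent of the response to 1 µM rosiglitazone. Triplicates measured in duplicate.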

Experiment [2] deals with T2, Peroxisome proliferator-activated receptor alpha (Homo sapiens) (UniProt Q07869).
T2 sequence (whole entry): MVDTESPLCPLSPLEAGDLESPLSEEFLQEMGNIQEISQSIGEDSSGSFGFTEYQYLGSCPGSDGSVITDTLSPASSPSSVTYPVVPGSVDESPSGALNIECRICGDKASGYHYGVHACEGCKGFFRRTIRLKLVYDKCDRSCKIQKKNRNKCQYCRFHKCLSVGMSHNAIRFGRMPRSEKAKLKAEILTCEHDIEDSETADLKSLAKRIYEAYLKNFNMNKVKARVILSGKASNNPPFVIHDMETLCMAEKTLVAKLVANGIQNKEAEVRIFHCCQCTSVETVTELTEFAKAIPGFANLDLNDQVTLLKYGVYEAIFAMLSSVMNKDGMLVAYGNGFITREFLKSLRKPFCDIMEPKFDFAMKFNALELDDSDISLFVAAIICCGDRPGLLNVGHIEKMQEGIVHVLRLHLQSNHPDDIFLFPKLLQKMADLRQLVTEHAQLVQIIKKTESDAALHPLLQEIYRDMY
In words: Activation of human PPARalpha ligand binding domain expressed in mouse Hepa 1-6 cells co-transfected with fused Gal4-DBD at 0.1 to 10 uM by luciferase reporter gene assay relative to control. The experiment is classed as cell-based. A digest of the protocol:
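Hepa 1-6 cells (MEM, 10% FCS, penicillin/streptomycin) transfected at 50–70% confluence using Metafectene with Gal4-hPPARα-LBD (0.001 µg plus 0.099 µg pBSK), 4xUAS-TK-Luc reporter and CMV-β-galactosidase. Six hours later, compound was added at 0.1, 1 and 10 µM. Lysis and luminometry after 18 h. Luciferase normalized to β-gal, expressed as fold induction over 0.1% DMSO vehicle. Triplicates, each measured in duplicate.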

Experiment [3] concerns the target T3, Peroxisome proliferator-activated receptor delta (Homo sapiens) (UniProt Q03181).
T3 sequence (whole entry): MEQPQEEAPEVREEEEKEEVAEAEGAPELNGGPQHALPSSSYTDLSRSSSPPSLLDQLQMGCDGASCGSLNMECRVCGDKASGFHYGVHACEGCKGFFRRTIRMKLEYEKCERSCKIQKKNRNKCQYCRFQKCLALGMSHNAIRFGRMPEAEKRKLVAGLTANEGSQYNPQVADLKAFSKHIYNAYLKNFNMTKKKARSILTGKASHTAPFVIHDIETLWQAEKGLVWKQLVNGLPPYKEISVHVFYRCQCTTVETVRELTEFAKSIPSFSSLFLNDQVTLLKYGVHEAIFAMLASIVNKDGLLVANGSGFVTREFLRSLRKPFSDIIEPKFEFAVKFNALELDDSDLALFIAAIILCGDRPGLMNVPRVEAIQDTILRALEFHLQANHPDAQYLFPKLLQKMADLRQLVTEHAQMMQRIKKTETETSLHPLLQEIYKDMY
Put plainly: Antagonist activity at human PPARdelta ligand binding domain expressed in MEF cells co-transfected with Gal4-DBD assessed as reduction of L165041-induced transactivation response at 1 uM by luciferase reporter gene assay. The class given is cell-based. A digest of the protocol: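 MEFs transfected with Gal4-hPPARδ-LBD, UAS-luciferase reporter and CMV-β-gal. Starting 6 h post-transfection, cells were co-treated with 1 µM L165041 and a range of compound doses. After 18 h, β-gal-normalized luciferase was compared with the L165041 response. Triplicates measured in duplicate.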

For experiment [4], the target named is T4, Peroxisome proliferator-activated receptor gamma (Homo sapiens, UniProt P37231).
T4 sequence (P37231 whole entry): T1 sequence (whole entry)

The target in experiment [5] is T5, Peroxisome proliferator-activated receptor delta (Homo sapiens, UniProt Q03181).
T5 sequence (Q03181 whole entry): T3 sequence (whole entry)
In words: Displacement of fluorescent pan PPAR agonist form GST-tagged human PPARdelta ligand binding domain by FRET assay. A digest of the protocol: (§1)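 TR-FRET (LanthaScreen) competitive binding: purified GST-tagged PPAR LBD labelled with terbium anti-GST antibody, with a fluorescent pan-PPAR agonist tracer. Displacement was read as RFU over dose-response series in triplicate. IC50 came from a one-site sigmoidal fit. Reference ligands were GW7647 (PPARα) and L165041 (PPARδ).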

In experiment [6] the target is T2, Peroxisome proliferator-activated receptor alpha (Homo sapiens). In words: Activation of human PPARalpha ligand binding domain expressed in mouse Hepa 1-6 cells co-transfected with fused Gal4-DBD at 10 uM after 18 hrs by luciferase reporter gene assay relative to GW-7647. The experiment is classed as cell-based. A digest of the protocol: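 Gal4-hPPARα-LBD/UAS-luciferase transactivation in Hepa 1-6 cells (Metafectene transfection, β-gal normalization). Compound at 10 µM was added 6 h post-transfection and read 18 h later. Activity is given as percent of the response to 30 nM GW7647. Triplicates measured in duplicate.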

Experiment [7] deals with T6, Peroxisome proliferator-activated receptor alpha (Homo sapiens, UniProt Q07869).
T6 sequence (Q07869 whole entry): T2 sequence (whole entry)
Put plainly: Displacement of fluorescent pan PPAR agonist form GST-tagged human PPARalpha ligand binding domain by FRET assay. A digest of the protocol: as §1

`COC(=O)c1ccc(NC(=O)C[C@H]2C(=O)N(c3cccc(OC)c3)C(=O)N2Cc2ccc(OC)cc2)cc1` registered an Activity in experiment [1] of 20%. The result in experiment [2] and in experiment [3] was Active. In addition, the values for the IC50 in experiment [4] and in experiment [5] were 13 µM and 7.2 µM, respectively.

`CCn1c(SCC(=O)Nc2ccc(C(=O)O)cc2)nnc1-c1cc2cccc(OC)c2o1` gave an Activity in experiment [6] of 15%. Besides, in experiment [2], the result was Active. The IC50 came to 1 µM in experiment [7] and 390 µM in experiment [5].

Consider `O=C(O)c1ccc(COc2ccc3ccccc3c2/C=N/c2ccc(N3CCOCC3)cc2)cc1`, for which the Activity in experiment [6] was found to be 15%. In experiment [2], the result was Active. Further, the IC50 worked out at 43 µM in experiment [7] and 34 µM in experiment [5].

For the compound `CCOC(=O)C[C@H](C)NC(=O)c1csc(C2CCN(C(=O)c3c(F)cccc3Cl)CC2)n1`, the Activity in experiment [6] turned out to be 20%; in experiment [1], 15%. The result in experiment [2] was Active. In experiment [4], this compound yielded an IC50 of 44 µM.

Turning to `CCOC(=O)N1CCc2c(sc(NC(=O)Cc3ccc(OC)cc3)c2C(=O)Nc2ccc(C(=O)OC)cc2)C1`, the Activity in experiment [6] was 40%. The outcome in experiment [2] was Active. Besides, the IC50 in experiment [7] came to 1.5 µM.

(Values after ChEMBL document CHEMBL1140169, “Discovery of novel PPAR ligands by a virtual screening approach based on pharmacophore modeling, 3D shape, and electrostatic similarity screening” (J Med Chem, 2008).)
